The target of series [1] is T1, ABCG2 (Homo sapiens, UniProt Q9UNQ0).
T1 sequence (Q9UNQ0 whole entry): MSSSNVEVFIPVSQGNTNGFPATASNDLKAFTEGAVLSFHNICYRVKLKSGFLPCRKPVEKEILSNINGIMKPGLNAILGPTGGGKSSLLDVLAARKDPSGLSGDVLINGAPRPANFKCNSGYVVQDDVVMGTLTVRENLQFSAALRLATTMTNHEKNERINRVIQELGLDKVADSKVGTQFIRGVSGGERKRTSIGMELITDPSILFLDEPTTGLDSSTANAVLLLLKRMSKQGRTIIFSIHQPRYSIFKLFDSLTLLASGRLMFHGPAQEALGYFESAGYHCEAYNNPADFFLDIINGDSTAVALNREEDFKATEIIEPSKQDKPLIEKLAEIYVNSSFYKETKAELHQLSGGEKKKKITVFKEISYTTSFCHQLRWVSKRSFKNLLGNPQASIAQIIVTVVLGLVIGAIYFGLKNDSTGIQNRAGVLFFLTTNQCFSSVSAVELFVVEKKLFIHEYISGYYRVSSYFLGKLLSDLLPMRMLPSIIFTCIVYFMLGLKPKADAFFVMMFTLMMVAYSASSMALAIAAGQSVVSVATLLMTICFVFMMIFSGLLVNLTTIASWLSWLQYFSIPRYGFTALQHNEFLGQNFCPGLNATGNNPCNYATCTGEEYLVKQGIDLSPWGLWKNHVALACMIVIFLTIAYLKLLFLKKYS
Nature of the series: Inhibition of recombinant human GFP-fused ABCG2 expressed in MDCK2 cells assessed as reduction in Hoechst 33342 efflux at […] preincubated for 30 mins followed by Hoechst 33342 addition measured immediately at 60 sec time interval for 120 mins by fluorescence assay relative to Ko143. In kind it is cell-based. The conditions noted are these: MDCK2 cells expressing recombinant GFP-fused human ABCG2, probe Hoechst 33342, read-out: Imax.

The target in series [2] is T2, Broad substrate specificity ATP-binding cassette transporter ABCG2 (Homo sapiens, UniProt Q9UNQ0).
T2 sequence (Q9UNQ0 whole entry): T1 sequence (Q9UNQ0 whole entry)
The series can be described thus: Activation of ABCG2 (unknown origin) ATPase activity expressed in baculovirus infected high five cell membranes by ascorbic acid/ammonia molybdate reaction-based colorimetric analysis. To be noted: read-out: EC50. In a few lines:
(§1)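 Colorimetric ATPase assay of ABCG2 membranes; activity expressed relative to control. Where data were biphasic, a combined increasing plus decreasing logistic equation with the Hill coefficient fixed at one was fitted, giving an activating and an inactivating K.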

Series [3] addresses T2, Broad substrate specificity ATP-binding cassette transporter ABCG2. The series can be described thus: Inhibition of recombinant human GFP-fused ABCG2 expressed in MDCK2 cells assessed as reduction in Hoechst 33342 efflux preincubated for 30 mins followed by Hoechst 33342 addition measured immediately at 60 sec time interval for 120 mins by fluorescence assay. The format is cell-based. In a few lines: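 Hoechst 33342 accumulation assay: the dye is an ABCG2 substrate whose fluorescence rises when bound to DNA or embedded in membrane. Intracellular accumulation serves as the read-out of transporter inhibition.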

Series [4] deals with T1, ABCG2. The series can be described thus: Activation of ABCG2 (unknown origin) ATPase activity expressed in baculovirus infected high five cell membranes assessed as protein Vmax by ascorbic acid/ammonia molybdate reaction-based colorimetric analysis relative to basal control. To be noted: read-out: Vmax. In a few lines: as §1
Series [5] in a line: Cytotoxicity against ABCG2 over-expressing MDCK2 cells assessed as cell growth inhibition after 72 hrs by MTT assay. The format is ADME, cell-based, Canis lupus familiaris, MDCK-II. To be noted: dog. (Tetrazolium dyes change colour on reduction, which living cells bring about.)
Series [6] in a line: Therapeutic index, ratio of GI50 for ABCG2 over-expressing MDCK2 cells to IC50 for recombinant human GFP-fused ABCG2 expressed in MDCK2 cells. In kind it is cell-based.
The nature of series [7]: Cytotoxicity against MDCK2 cells assessed as cell growth inhibition after 72 hrs by MTT assay. In kind it is cell-based, Canis lupus familiaris, MDCK-II. To be noted: dog.

Take `COc1cccc(Nc2cc(C)nc(-c3ccncc3)n2)c1`: on ABCG2 [1], the Emax at 2 h was in the range of 80 to 110%. Besides, the EC50 in series [2] is 82 nM. Further, in series [3], the IC50 was determined as 271 nM. The Emax on ABCG2 [4] was 144%.

Take `N#Cc1cccc(Nc2nc(-c3ccccn3)nc3ccccc23)c1`: the Emax at 2 h at ABCG2 [1] is 80 to 110%. In addition, the EC50 in series [2] came out at 1530 nM. The IC50 in series [3] came to 507 nM. Moreover, the Emax on ABCG2 [4] came to 115%.

With `O=[N+]([O-])c1cccc(Nc2nc(-c3ccccn3)nc3ccccc23)c1`, the Emax at 2 h on ABCG2 [1] fell in the range of 80 to 110%. Besides, in series [2], the EC50 amounted to 676 nM. For the same molecule, the IC50 in series [3] amounted to 376 nM. The Emax on ABCG2 [4] was 119%.

With `O=C(O)c1cccc(Nc2nc(-c3ccncc3)nc3ccccc23)c1`, the Emax at 2 h on ABCG2 [1] is 80 to 110%. Also, the IC50 in series [3] worked out at 60000 nM.

As to `N#Cc1ccc(Nc2nc(-c3ccccc3)nc3ccccc23)cc1`, the Emax at 2 h on ABCG2 [1] fell in the range of 80 to 110%. Also, the IC50 in series [3] was 71.4 nM.

With `Cc1cc(Nc2cccc(C#N)c2)nc(-c2ccccc2)n1`, at ABCG2 [1], the Emax at 2 h was 80 to 110%. Also, in series [2], the EC50 is 2080 nM. Besides, the IC50 in series [3] amounted to 122 nM. In addition, the Emax at ABCG2 [4] is 134%.

Regarding `COc1ccc(Nc2cc(C)nc(-c3ccncc3)n2)cc1`, on ABCG2 [1], the Emax at 2 h lay in the range of 80 to 110%. In series [2], the EC50 worked out at 85 nM. In addition, in series [3], the IC50 amounted to 874 nM. Also, the Emax on ABCG2 [4] was 146%.

Turning to `CN(C)c1cccc(Nc2nc(-c3cccnc3)nc3ccccc23)c1`, at ABCG2 [1], the Emax at 2 h fell in the range of 80 to 110%. The GI50 at 72 h in series [5] was 10000 nM; in series [7], 14100 nM. Besides, the TI in series [6] stood at 8.33. The IC50 in series [3] was 1200 nM.

On to `O=S(=O)(F)c1cccc(Nc2nc(-c3ccncc3)nc3ccccc23)c1`, for which the Emax at 2 h at ABCG2 [1] lay within 80 to 110%. In addition, the IC50 in series [3] was 1380 nM.

`c1ccc(Nc2nc(-c3ccccc3)nc3ccccc23)cc1`: the Emax at 2 h at ABCG2 [1] is 80 to 110%. Also, the GI50 at 72 h was 26600 nM in series [5] and 26000 nM in series [7]. The TI in series [6] was found to be 30.1. Further, the half-inhibitory concentration (IC50) in series [3] turned out to be 882 nM.

With `OCc1cccc(Nc2nc(-c3cccnc3)nc3ccccc23)c1`, the Emax at 2 h at ABCG2 [1] fell in the range of 80 to 110%. In addition, in series [3], the IC50 was determined as 810 nM.

In the case of `Oc1ccc(Nc2nc(-c3ccncc3)nc3ccccc23)cc1`, the Emax at 2 h at ABCG2 [1] lay within 80 to 110%. The GI50 at 72 h in series [5] came to 55000 nM; in series [7], 120000 nM. The TI in series [6] is 12.9. The IC50 in series [3] turned out to be 4260 nM.

For the molecule `OCc1cccc(Nc2nc(-c3ccncc3)nc3ccccc23)c1`, the Emax at 2 h on ABCG2 [1] lay in the range of 80 to 110%. In addition, the IC50 in series [3] worked out at 921 nM.

Turning to `COC(=O)c1cccc(Nc2nc(-c3cccnc3)nc3ccccc23)c1`, the Emax at 2 h at ABCG2 [1] fell in the range of 80 to 110%. Further, in series [3], the IC50 was found to be 362 nM.

As to `O=[N+]([O-])c1cc(Nc2nc(-c3ccccc3)nc3ccccc23)ccc1O`, the Emax at 2 h on ABCG2 [1] was in the range of 80 to 110%. Further, in series [2], the EC50 came out at 20 nM. The TI in series [6] was found to be 647. In addition, in series [3], the IC50 was 81.1 nM. In addition, the Emax on ABCG2 [4] was found to be 135%.

For the molecule `Oc1cccc(Nc2nc(-c3ccncc3)nc3ccccc23)c1`, the Emax at 2 h on ABCG2 [1] was in the range of 80 to 110%. The results for the GI50 at 72 h in series [5] and in series [7] were 9220 nM and 12400 nM, respectively. Also, in series [6], the TI was 8.62. For the same molecule, the IC50 in series [3] came to 1070 nM.

With `Fc1cccc(Nc2nc(-c3ccccc3)nc3ccccc23)c1`, on ABCG2 [1], the Emax at 2 h lay within 80 to 110%. In addition, in series [5], the GI50 at 72 h is 18000 nM. The EC50 in series [2] was found to be 131 nM. Besides, in series [6], the TI came to 49.6. Besides, the IC50 in series [3] turned out to be 363 nM. At ABCG2 [4], the Emax was 142%.

On to `O=[N+]([O-])c1cc(Nc2nc(-c3cccnc3)nc3ccccc23)ccc1O`, for which, on ABCG2 [1], the Emax at 2 h lay in the range of 80 to 110%. Further, in series [2], the EC50 amounted to 7 nM. Further, the IC50 in series [3] came to 245 nM. At ABCG2 [4], the Emax was determined as 151%.

With `O=[N+]([O-])c1cccc(Nc2nc(-c3ccncc3)nc3ccccc23)c1`, at ABCG2 [1], the Emax at 2 h is 80 to 110%. Further, the EC50 in series [2] worked out at 4 nM. In series [3], the IC50 was determined as 117 nM. Also, the Emax on ABCG2 [4] was found to be 185%.

The EC50 is the concentration giving half of the maximal effect. The IC50 is the concentration needed to halve the response being measured. In general, GI50 refers to the concentration that inhibits growth by half.

The values above are taken from ChEMBL document CHEMBL4014315 (J Med Chem, 2017).
